Where “and” joins values, the source holds several entries; their conditions need not be identical. Identical values can stand only once. Where no end group is shown, it is not given here.
Assays:
[1] = Ca^2+ association constants of chromophoric chelators; format: binding; conditions: 20 °C, 20 mM Tris-HCl pH 6.8, 100 mM NaCl
[2] = molecular target: Lethocerus troponin C, F1 isoform (Lethocerus); assay: other fluorescence titration
[3] = molecular target: Lethocerus troponin C, F2 isoform (Lethocerus); assay: other fluorescence titration
[4] = molecular target: T1, F1 TnC (Lethocerus indicus, UniProt Q868D4); assay: TnH peptide binding to F1 TnC by competition with melittin; conditions: 20 °C, 20 mM Tris-HCl pH 6.8, 100 mM NaCl
T1 sequence (Q868D4 1-158): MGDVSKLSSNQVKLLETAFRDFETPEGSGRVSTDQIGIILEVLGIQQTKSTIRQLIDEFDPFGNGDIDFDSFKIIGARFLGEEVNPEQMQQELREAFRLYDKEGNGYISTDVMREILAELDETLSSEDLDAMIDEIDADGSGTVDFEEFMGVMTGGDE
How it was run: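 Competition assay: mixtures of melittin and F1 TnC were titrated with synthetic test peptides (TnH fragments; >95% HPLC, sequences MALDI-verified). Displacement was followed by melittin Trp fluorescence (excitation 280 nm, emission 290–400 nm). Conditions were 20 °C, 20 mM Tris-HCl pH 6.8, 100 mM NaCl, with 1 mM Ca2+, 5 mM Mg2+, or both.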

[5] = molecular target: T2, F2 TnC (Lethocerus indicus, UniProt Q868D3); assay: TnH peptide binding to F2 TnC by competition with melittin; conditions: 20 °C, 20 mM Tris-HCl pH 6.8, 100 mM NaCl
T2 sequence (Q868D3 1-158): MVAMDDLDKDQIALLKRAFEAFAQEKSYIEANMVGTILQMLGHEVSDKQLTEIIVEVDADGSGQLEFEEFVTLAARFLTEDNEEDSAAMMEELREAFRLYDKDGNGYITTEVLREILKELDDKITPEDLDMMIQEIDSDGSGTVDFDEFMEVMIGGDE
How it was run: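 Recombinant F2 TnC was expressed in E. coli BL21(DE3), purified on Ni-NTA, His-tag cleaved with TEV, then purified by gel filtration. Melittin (0.33 μM) plus F2 TnC (1.4 μM with 1 mM Ca2+) was titrated with synthetic test peptides (TnH fragments). Binding was read by melittin Trp fluorescence (excitation 280 nm, emission 290–400 nm) at 20 °C, pH 6.8 Tris/100 mM NaCl; Mg2+ was 5 mM.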

[6] = molecular target: T1, F1 TnC; conditions: C lobe of F1 TnC, essentially Ca^2+ independent; cited from earlier work
[7] = 1 mM Ca^2+ and 5 mM Mg^2+, competition with melittin
[8] = 5 mM Mg^2+, competition with melittin

## O=C(O)CN(CC(=O)O)c1ccc(Br)cc1OCCOc1cc(Br)ccc1N(CC(=O)O)CC(=O)O [5,5′-dibromo BAPTA]
[1]
  Equilibrium association constant for Ca^2+ (KCa): (6.3 ± 0.5) × 10^5 M^−1

## O=C(O)CN(CC(=O)O)c1ccccc1OCCOc1cc([N+](=O)[O-])ccc1N(CC(=O)O)CC(=O)O [5-nitro BAPTA]
[1]
  Equilibrium association constant for Ca^2+ (KCa): (4.1 ± 0.3) × 10^4 M^−1

## Melittin from honey bee venom (from UniProt P01501 44-70) (peptide)
[2]
  Kd: 41 nM and 8.3 nM and 32 nM
[3]
  Kd: 840 nM and 190 nM and 770 nM

## TnH(30−61) peptide of Lethocerus troponin H
[2]
  Kd: 1.3 nM and 1.9 nM and 2.2 nM

## TnH(126−159) peptide of Lethocerus troponin H
[2]
  Kd: 12200 nM and 3700 nM and 9100 nM

## YDLNSQVNDLRGKFVKPTLKKVSKYENKFAKLQKK [TnH(126−159)]
[4]; 1 mM Ca^2+
  Kd: 3700 ± 1100 nM
[4]; 5 mM Mg^2+
  Kd: 9100 ± 3200 nM
[4]; metal: none (0.2 mM EGTA)
  Kd: 12200 ± 3400 nM
[5]; [7]
  Kd: 3500 ± 800 nM
[5]; 1 mM Ca^2+, competition with melittin 0.33 μM, F2 TnC 1.4 μM
  Kd: 3100 ± 800 nM
[5]; [8]
  Kd: 13500 ± 3500 nM
[6]
  Equilibrium dissociation constant range for F1 TnC: in the micromolar range

## YKAKKAKKGFMTPERKKKLRLLLRKKAAEELKK [TnH(30−61)]
[4]; 1 mM Ca^2+ and 5 mM Mg^2+
  Kd: 1.3 ± 0.4 nM
[4]; 1 mM Ca^2+
  Kd: 0.9 ± 0.2 nM
[4]; 5 mM Mg^2+
  Kd: 2.2 ± 0.4 nM
[4]; metal: none (0.2 mM EGTA)
  Kd: 1.9 ± 0.6 nM
[5]; 1 mM Ca^2+ (holo), competition with melittin 0.33 μM, F2 TnC 1.4 μM
  Kd: 7.8 ± 0.15 nM
[5]; [7]
  Kd: 6.7 ± 0.9 nM
[5]; [8]
  Kd: 38.5 ± 5.2 nM
[6]
  Equilibrium dissociation constant range for F1 TnC: in the nanomolar range

From publication PMC3057471 (Biochemistry, 2011)
